≈ marks a conversion by molar mass, not a printed value. Calls of active or inactive are those of the source.
How the values were obtained:
Streptococcus pneumoniae [1] = test: Antibacterial efficacy against Streptococcus pneumoniae SVI infected orally dosed CD1 mouse model; format: functional; details: po
Outline: (§1)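 Sepsis model in female CD1 mice (6–8 weeks, 18–22 g). Lethal i.p. challenge (0.5 ml) at ≥100 median lethal doses. Streptococci were given in Todd-Hewitt broth; other organisms were given with 20% hog gastric mucin. A single oral gavage dose (0.5 ml, in 0.5% methylcellulose) was given at the time of challenge. The PD50 (mg/kg) was calculated by probit analysis.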

Staphylococcus aureus [2] = test: Antibacterial efficacy against methicillin-resistant Staphylococcus aureus SA1417 infected orally dosed CD1 mouse model; format: functional; outline: as §1
Streptococcus pneumoniae [3] = test: Bactericidal activity against Streptococcus pneumoniae SV1 at 0.008 ug/ml by time-kill study; format: functional, organism-based
Outline: (§2)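 Time-kill in 10 ml of cation-adjusted Mueller-Hinton broth with 3% lysed horse blood, without agitation. Multiples of MIC tested. Samples taken at 0, 2, 4, 6 and 24 h and plated on tryptic soy agar with 5% sheep blood after ≥250-fold dilution, detection limit 10 CFU/ml. Counts read after 24 h at 35°C. Bactericidal defined as a ≥3 log10 drop from the starting inoculum within 24 h.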

Streptococcus pneumoniae [4] = test: Bactericidal activity against Streptococcus pneumoniae SV1 at 2 ug/ml by time-kill study; format: functional, organism-based; outline: as §2
Streptococcus pyogenes [5] = test: Bactericidal activity against Streptococcus pyogenes C203 at 0.008 ug/ml by time-kill study; format: functional, organism-based; outline: as §2
Streptococcus pyogenes [6] = test: Antibacterial efficacy against Streptococcus pyogenes C203 infected orally dosed CD1 mouse model; format: functional; details: C203, po; outline: as §1
Streptococcus pyogenes [7] = test: Bactericidal activity against Streptococcus pyogenes C203 at 2 ug/ml by time-kill study; format: functional, organism-based; outline: as §2
Staphylococcus aureus [8] = test: Antibacterial efficacy against methicillin-susceptible Staphylococcus aureus UC76 infected orally dosed CD1 mouse model; format: functional; details: UC76, po; outline: as §1
Staphylococcus aureus [9] = test: Antibacterial efficacy against ciprofloxacin and methicillin-resistant Staphylococcus aureus SA2017 infected orally dosed CD1 mouse model; format: functional; outline: as §1
Enterococcus faecalis = test: Antibacterial efficacy against Enterococcus faecalis MGH2 infected orally dosed CD1 mouse model; format: functional; outline: as §1

O=C(O)c1cn(C2CC2)c2cc(N3CCNCC3)c(F)cc2c1=O [CIPROFLOXACIN]
MIC (Streptococcus pneumoniae [1]): 2 mg/L (≈ 6.04 µM) | ED50 (Streptococcus pneumoniae [1]; read-out: PD50): > 100 mg/kg | MIC (Staphylococcus aureus [2]): 0.5 mg/L (≈ 1.51 µM) | ED50 (Staphylococcus aureus [2]; read-out: PD50): 18 mg/kg | Activity (Streptococcus pneumoniae [3]): Active | Activity (Streptococcus pneumoniae [4]): Active | Activity (Streptococcus pyogenes [5]): Active | MIC (Streptococcus pyogenes [6]): 0.5 mg/L (≈ 1.51 µM) | ED50 (Streptococcus pyogenes [6]; read-out: PD50): > 100 mg/kg | Activity (Streptococcus pyogenes [7]): Active | MIC (Staphylococcus aureus [8]): 0.06 mg/L (≈ 0.181 µM) | ED50 (Staphylococcus aureus [8]; read-out: PD50): 9.1 mg/kg | MIC (Staphylococcus aureus [9]): > 64 mg/L | ED50 (Staphylococcus aureus [9]; read-out: PD50): > 100 mg/kg | MIC (Enterococcus faecalis): 0.5 mg/L (≈ 1.51 µM)

From ChEMBL document CHEMBL1147105, “In vitro and in vivo activities of PD 0305970 and PD 0326448, new bacterial gyrase/topoisomerase inhibitors with potent antibacterial activities versus multidrug-resistant gram-positive and fastidious organism groups” (2007)
